Results pooled from the literature.
EPHX2: Bifunctional epoxide hydrolase 2 (EPHX2, Homo sapiens, UniProt P34913)
Maoa: Amine oxidase [flavin-containing] A (Maoa, Mus musculus, UniProt Q64133)
DDB1: DNA damage-binding protein 1 (DDB1, Homo sapiens, UniProt Q16531)

| SMILES | target | test | setting | quantity | result |
| --- | --- | --- | --- | --- | --- |
| COC(=O)c1cc(N(C)C(=O)c2ccn3ncc(-c4ccc(C(=O)O)cc4)c3c2)ccc1Cl | Proto-oncogene tyrosine-protein kinase receptor Ret (RET, Homo sapiens, UniProt P07949) | enzyme activity, inhibitor |  | IC50 | > 30 µM |
| S=C=NCCc1ccccc1 | EPHX2 | enzyme activity, inhibitor, fluorescence |  | IC50 | 7.5 µM |
| C#CCN(C)CCCOc1ccc(Cl)cc1Cl | Maoa | enzyme activity, inhibitor, fluorescence |  | IC50 | 0.045 µM |
| O=C(C=Cc1ccccc1)Nc1cc(-c2ccnc(N3CCC(O)CC3)c2)ccn1 | Estrogen receptor beta (ESR2, Homo sapiens, UniProt Q92731) | binding, SPR |  | Kd | 1.63 µM |
| CC[C@H](C)[C@H](NC(=O)[C@H](CO)NC(=O)[C@H](CCC(N)=O)NC(=O)CNC(=O)[C@H](CC(C)C)NC(=O)[C@H](CO)NC(=O)[C@H](CO)NC(=O)[C@H](CCCCN)NC(=O)[C@H](Cc1ccc(O)cc1)NC(=O)[C@@H](NC(=O)[C@H](Cc1ccc(O)cc1)NC(=O)[C@H](Cc1c[nH]cn1)NC(=O)[C@H](CC(C)C)NC(=O)[C@@H](NC(=O)[C@H](CO)NC(=O)[C@@H](NC(=O)[C@H](CCC(N)=O)NC(=O)CN)[C@@H](C)O)[C@@H](C)CC)[C@@H](C)CC)C(=O)N[C@@H](Cc1c[nH]cn1)C(=O)N[C@@H](C)C(=O)N[C@@H](CCC(N)=O)C(=O)N[C@@H](CC(C)C)C(=O)N[C@@H](CCCNC(=N)N)C(=O)N[C@@H](CCC(N)=O)C(=O)N[C@@H](CS)C(=O)N[C@@H](CC(C)C)C(=O)NCC(=O)NCC(=O)NCC(=O)NCC(=O)O | DDB1 | cell-free assay, FP | pH 7.5 | IC50 | 0.867 µM |
| CNC(=O)c1ccc(-c2cnn3ccc(C(=O)N(C)c4ccc(Cl)c(C(=O)O)c4)cc23)cc1 | Tyrosine-protein kinase JAK2 (JAK2, Homo sapiens, UniProt O60674) | enzyme activity, inhibitor |  | IC50 | > 30 µM |
| CC[C@H](C)[C@H](NC(=O)[C@H](CCCCN)NC(=O)[C@@H](NC(=O)[C@H](CCCNC(=N)N)NC(=O)[C@H](CCC(=O)O)NC(=O)[C@H](CC(C)C)NC(=O)[C@H](CCC(N)=O)NC(=O)[C@H](CCCCN)NC(=O)[C@H](CC(C)C)NC(=O)[C@@H](NC(=O)[C@H](Cc1c[nH]cn1)NC(=O)[C@H](CCC(=O)O)NC(=O)[C@@H](N)CCCNC(=N)N)C(C)C)C(C)C)C(=O)N[C@@H](CO)C(=O)NCC(=O)N[C@@H](CCC(N)=O)C(=O)N[C@@H](CC(C)C)C(=O)N[C@@H](CO)C(=O)N1CCC[C@H]1C(=O)N[C@@H](CCCNC(=N)N)C(=O)N[C@@H](CC(C)C)C(=O)N[C@@H](Cc1ccccc1)C(=O)N[C@@H](CCCNC(=N)N)C(=O)N[C@@H](CCCCN)C(=O)N[C@@H](CC(C)C)C(=O)N1CCC[C@H]1C(=O)N1CCC[C@H]1C(=O)N[C@@H](CCCNC(=N)N)C(=O)N[C@H](C(=O)N[C@@H](CS)C(=O)N[C@H](C(=O)N[C@@H](CO)C(=O)O)C(C)C)C(C)C | DDB1 | cell-free assay, FP | pH 7.5 | IC50 | 0.058 µM |
| CC[C@H](C)[C@@H]1NC(=O)[C@H](CC(=O)O)NC(=O)[C@H]([C@@H](C)O)NC(=O)[C@@H]2CSSC[C@@H]3NC(=O)[C@H](CC(C)C)NC(=O)[C@H](CC(N)=O)NC(=O)[C@H](CC(C)C)NC(=O)[C@H](CCCNC(=N)N)NC(=O)[C@H](Cc4ccc(O)cc4)NC(=O)[C@H](CCCCN)NC(=O)[C@H](CCSC)NC(=O)[C@H](CO)NC(=O)[C@H]([C@@H](C)O)NC(=O)[C@H](CCCNC(=N)N)NC(=O)[C@H](CSSC[C@H](NC(=O)[C@H]([C@@H](C)O)NC(=O)[C@H](CCCCN)NC(=O)[C@H](CCCNC(=N)N)NC3=O)C(=O)NCC(=O)N[C@@H](CO)C(=O)N[C@H](C(=O)O)CSSC[C@H](NC(=O)[C@@H](NC(=O)[C@@H](N)CCCNC(=N)N)[C@@H](C)O)C(=O)N[C@@H](CCCCN)C(=O)N[C@@H](CC(=O)O)C(=O)N[C@@H](CC(C)C)C(=O)N[C@@H]([C@@H](C)CC)C(=O)N3CCC[C@H]3C(=O)N[C@@H](C(C)C)C(=O)N[C@@H](CO)C(=O)N[C@@H](CCC(=O)O)C(=O)N2)NC(=O)[C@H](CCCNC(=N)N)NC1=O | Potassium voltage-gated channel subfamily A member 2 (KCNA2, Homo sapiens, UniProt P16389) | ion current, inhibitor, two-electrode voltage clamp | oocytes | Ki | 0.0025 µM |
| C[S+]([O-])CCCN=C=S (stereo not shown) | EPHX2 | enzyme activity, inhibitor, fluorescence |  | IC50 | 20.2 µM |
| Cc1ccc(F)c(CNS(=O)(=O)c2cccc3cccnc23)c1 | Maoa | enzyme activity, inhibitor, fluorescence |  | IC50 | 2.74 µM |
